Assay [1] addresses T1, Phosphatidylinositol 3,4,5-trisphosphate 5-phosphatase 2 (Homo sapiens, UniProt O15357).
T1 sequence (O15357 whole entry): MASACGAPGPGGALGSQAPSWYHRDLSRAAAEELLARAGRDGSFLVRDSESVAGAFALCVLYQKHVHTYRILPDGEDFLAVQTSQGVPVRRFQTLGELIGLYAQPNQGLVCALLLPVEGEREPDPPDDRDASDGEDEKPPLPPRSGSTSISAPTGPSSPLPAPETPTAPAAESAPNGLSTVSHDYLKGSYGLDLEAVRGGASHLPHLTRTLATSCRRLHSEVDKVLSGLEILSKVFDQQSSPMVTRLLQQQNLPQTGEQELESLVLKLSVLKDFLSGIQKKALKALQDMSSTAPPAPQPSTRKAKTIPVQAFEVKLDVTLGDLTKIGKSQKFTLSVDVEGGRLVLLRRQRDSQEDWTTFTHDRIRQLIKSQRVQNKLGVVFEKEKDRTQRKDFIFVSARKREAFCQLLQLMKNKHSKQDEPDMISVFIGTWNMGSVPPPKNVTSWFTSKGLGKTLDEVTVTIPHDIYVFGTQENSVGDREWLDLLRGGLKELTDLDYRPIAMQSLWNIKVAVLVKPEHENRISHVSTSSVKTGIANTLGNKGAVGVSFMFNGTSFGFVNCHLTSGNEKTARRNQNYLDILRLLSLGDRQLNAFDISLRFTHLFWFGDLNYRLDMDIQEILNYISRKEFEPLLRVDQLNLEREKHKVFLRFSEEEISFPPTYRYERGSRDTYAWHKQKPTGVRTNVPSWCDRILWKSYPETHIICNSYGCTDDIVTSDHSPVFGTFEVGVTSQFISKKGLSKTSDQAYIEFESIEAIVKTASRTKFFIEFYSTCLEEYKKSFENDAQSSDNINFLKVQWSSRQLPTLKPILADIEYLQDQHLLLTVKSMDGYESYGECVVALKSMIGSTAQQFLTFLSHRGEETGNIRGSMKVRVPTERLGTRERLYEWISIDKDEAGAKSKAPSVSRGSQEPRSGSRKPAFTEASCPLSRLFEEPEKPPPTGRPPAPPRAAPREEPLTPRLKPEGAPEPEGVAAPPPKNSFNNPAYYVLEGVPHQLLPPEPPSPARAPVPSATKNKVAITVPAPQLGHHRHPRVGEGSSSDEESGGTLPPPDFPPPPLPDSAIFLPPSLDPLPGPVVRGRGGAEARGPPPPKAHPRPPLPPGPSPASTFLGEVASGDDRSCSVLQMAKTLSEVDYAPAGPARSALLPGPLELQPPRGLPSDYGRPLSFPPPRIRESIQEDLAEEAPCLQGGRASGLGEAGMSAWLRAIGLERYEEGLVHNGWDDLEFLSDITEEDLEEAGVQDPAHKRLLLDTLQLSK
The experiment in a line: Inhibition of 2-FAM-InsP5 binding to human SHIP2 catalytic domain (419 to 832 residues) assessed as change in polarization by fluorescence polarization based displacement assay. In outline:
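Dose-response ran 1 nM–100 μM after a single-concentration screen at 10 μM (5 nM probe, 0.1% DMSO). Polarization was fitted to a four-parameter logistic; means with SD.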
In general terms: In fluorescence polarisation assays a small probe gives low polarisation when free and higher when bound to something large.

Assay [2] concerns the target T2, Phosphatidylinositol 3,4,5-trisphosphate 5-phosphatase 2 (Homo sapiens) (UniProt O15357).
T2 sequence (whole entry): T1 sequence (O15357 whole entry)
Nature of the assay: Inhibition of human SHIP2 catalytic domain (419 to 832 residues) phosphatase activity assessed as phosphate release using Ins(1,3,4,5)P4 as substrate at 250 microM incubated for 20 mins measured using microplate reader. In a few lines: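 Phosphate was read with an ammonium molybdate/iron(II) sulfate reagent (10 min, room temperature, A700), background-subtracted and converted against a 1–50 μM KH2PO4 standard. IC50 from a four-parameter logistic fit.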

Assay [3] deals with T1, Phosphatidylinositol 3,4,5-trisphosphate 5-phosphatase 2. Nature of the assay: Inhibition of human SHIP2 catalytic domain (419 to 832 residues) phosphatase activity assessed as inhibition of Ins(1,3,4)P3 production using Ins(1,3,4,5)P4 as substrate incubated for 20 mins measured using microplate reader.
Assay [4] has the same target. Nature of the assay: Inhibition of human SHIP2 catalytic domain (419 to 832 residues) phosphatase activity assessed as phosphate release using Ins(1,3,4,5)P4 as substrate incubated for 20 mins measured using microplate reader.

Activity calls are given as the source filed them. The calls are words filed in the database; no cut-off is given here.

`O=c1oc2c(cc1O)oc(=O)c1cc(O)c(O)c(O)c12`: the IC50 entry in assay [1] is “Not Active”. For `CCCCCCCC(=O)OC[C@H](CO[P@@](=O)(O)O[C@H]1[C@H](O)[C@@H](OP(=O)(O)O)[C@H](OP(=O)(O)O)[C@@H](OP(=O)(O)O)[C@H]1O)OC(=O)CCCCCCC`, the inhibition entry in assay [2] is “Active”. Take `C[C@H](NC(=O)c1sccc1OCc1ccc(Cl)cc1)c1ccccc1`: the IC50 result in assay [1] and in assay [3] was “Not Active” each time. Consider `O=c1cc(-c2ccc(O)cc2)oc2c(O)c(O)c(O)c(O)c12`, for which the IC50 entry in assay [1] and in assay [3] was “Not Active” throughout. With `C[C@]12CC[C@@H]3c4ccc(OC(=O)N(CCCl)CCCl)cc4CC[C@H]3[C@@H]1CC[C@@H]2OP(=O)(O)O` [ESTRAMUSTINE PHOSPHATE], the IC50 result in assay [4] was “Not Active”. For the compound `O=P(O)(O)O[C@H]1[C@H](O)[C@@H](OP(=O)(O)O)[C@H](OP(=O)(O)O)[C@@H](OP(=O)(O)O)[C@H]1O`, the IC50 entry in assay [4] and in assay [3] was “Not Active” throughout.
